Laboratory results taken from ChEMBL document CHEMBL4842369, “Synthesis, structure-activity relationship and antiviral activity of indole-containing inhibitors of Flavivirus NS2B-NS3 protease” (Eur J Med Chem, 2021).
Active and inactive are the calls of the source. The rule behind the calls is not given here.

How the values were obtained:
[1] = target: Nonstructural protein 3 (Zika virus, UniProt A0A024AXB9); assay: Inhibition of Zika virus recombinant NS2B (47 to 95 residues)/NS3 (1 to 177 residues) protease expressed in Escherichia coli BL21 using Bz-Nle-Lys-Lys-Arg-AMC as substrate preincubated for 10 mins by fluorescence-based biochemical assay
Nonstructural protein 3, sequence (A0A024AXB9 whole entry, the tested form may be a part): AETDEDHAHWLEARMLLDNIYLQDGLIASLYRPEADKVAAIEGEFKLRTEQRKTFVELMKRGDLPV
In short: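 ZIKV NS2B-NS3 protease at 1 nM, with 10 µM Bz-Nle-Lys-Lys-Arg-AMC in 20 mM HEPES pH 7.3 containing 0.05% Triton X-100. Compound at increasing concentrations in triplicate, pre-incubated with enzyme 10 min before substrate. Fluorescence (Ex 360/Em 460 nm) read every 30 s. IC50 from dose-response curve fit, 3 independent experiments, standard deviation.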

[2] = target: Genome polyprotein (dengue virus type 2, UniProt P29990); assay: Inhibition of Dengue virus 2 NS2B (50 to 95 residues)/NS3 (1 to 182 residues) protease expressed in Escherichia coli BL21 using Bz-Nle-Lys-Lys-Arg-AMC as substrate preincubated for 10 mins by fluorescence-based biochemical assay
In short: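 Recombinant DENV-2 NS2B-NS3 protease assayed like the ZIKV protease. Bz-Nle-Lys-Lys-Arg-AMC substrate, compound pre-incubated with enzyme 10 min, fluorescence monitored at Ex 360/Em 460 nm. IC50 from dose-response fit of triplicate samples at increasing concentrations.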

[3] = target: Genome polyprotein (West Nile virus, UniProt P06935); assay: Inhibition of West Nile virus NS2B (49 to 96 residues)/NS3 (2 to 184 residues) protease expressed in Escherichia coli BL21 using Bz-Nle-Lys-Lys-Arg-AMC as substrate preincubated for 10 mins by fluorescence-based biochemical assay
Genome polyprotein (West Nile virus, UniProt P06935), sequence (P06935 1371-1501 limits assumed): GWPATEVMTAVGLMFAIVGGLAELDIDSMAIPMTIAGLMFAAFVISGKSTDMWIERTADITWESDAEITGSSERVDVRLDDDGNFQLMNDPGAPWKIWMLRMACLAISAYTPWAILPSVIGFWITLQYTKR
Genome polyprotein (West Nile virus, UniProt P06935), sequence (P06935 1502-2120 limits assumed): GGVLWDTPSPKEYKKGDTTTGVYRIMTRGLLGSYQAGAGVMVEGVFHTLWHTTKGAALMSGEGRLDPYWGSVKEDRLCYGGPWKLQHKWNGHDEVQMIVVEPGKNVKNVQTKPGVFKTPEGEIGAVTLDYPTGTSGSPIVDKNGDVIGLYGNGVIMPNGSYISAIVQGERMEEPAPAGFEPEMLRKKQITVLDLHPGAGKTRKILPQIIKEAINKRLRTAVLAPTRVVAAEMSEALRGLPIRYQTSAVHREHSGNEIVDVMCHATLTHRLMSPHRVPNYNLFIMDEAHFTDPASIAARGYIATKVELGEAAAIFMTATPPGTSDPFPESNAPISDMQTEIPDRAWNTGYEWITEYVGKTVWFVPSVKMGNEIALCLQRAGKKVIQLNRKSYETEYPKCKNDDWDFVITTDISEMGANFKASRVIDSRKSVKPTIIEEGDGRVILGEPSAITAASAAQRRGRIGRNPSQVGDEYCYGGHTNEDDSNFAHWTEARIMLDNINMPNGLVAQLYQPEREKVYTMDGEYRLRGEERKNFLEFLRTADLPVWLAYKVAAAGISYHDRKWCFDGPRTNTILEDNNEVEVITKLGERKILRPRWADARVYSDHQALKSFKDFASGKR
In short: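 Recombinant WNV NS2B-NS3 protease, tested in the same way as the Zika protease assay. Compound was preincubated with enzyme for 10 min before Bz-Nle-Lys-Lys-Arg-AMC was added. Hydrolysis was followed as AMC fluorescence (Ex 360/Em 460 nm) read every 30 s. IC50 was derived by dose-response curve fitting.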

[4] = test system: Zika virus; assay: Antiviral activity against Zika virus infected in human U87 cells assessed as reduction in infectious virus in supernatant by measuring infection of Vero cells incubated with supernatant of viral infected U87 cells and measured following infection of supernatants with Vero cells for 7 days by MTT assay; format: functional; conditions: U-87 MG, 168 h, time 7 day
In short: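 U87 cells (2×10^4/well) in DMEM with 2% FBS, infected with ZIKV FLR strain (passage-3 stock) at MOI 0.01 for 1 h, then PBS-washed. Compound added in triplicate, 2 days at 37 °C. Half-log dilutions of supernatant put on Vero monolayers in quadruplicate for 7 days. CPE by microscopy then MTT. TCID50 from highest dilution infecting 2/4 wells. At least 2 independent experiments.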

[5] = test system: U-87 MG; assay: Cytotoxicity against human U87 cells assessed as inhibition of growth by MTT assay; format: cell-based; conditions: u-87mg atcc
[6] = target: Genome polyprotein (dengue virus type 2) (UniProt P29990); assay: Competitive inhibition of Dengue virus 2 NS2B (50 to 95 residues)/NS3 (1 to 182 residues) protease expressed in Escherichia coli BL21 using increased concentration of Bz-Nle-Lys-Lys-Arg-AMC substrate
In short: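 Steady-state kinetics. Initial velocities were measured across a range of inhibitor concentrations and substrate levels. […] Fluorescence was read at Ex 360/Em 460 nm. An IC50 was fitted at each substrate level and plotted against substrate concentration to assign the mode of inhibition.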

Row | Compound | IC50 [1] | other results
1 | O=C(NCC1CCNCC1)c1cc2ccc(C3=CCOCC3)cc2[nH]1 | 2.2 µM | 
2 | O=C(NCC1CCNCC1)c1cc2ccc(-c3ccc(N4CCCCC4)cc3)cc2[nH]1 | 7.9 µM | 
3 | O=C(NCC1CCNCC1)c1cc2ccc(-c3ccccc3)cc2[nH]1 | 9.4 µM | 
4 | N#Cc1ccc(-c2ccc3c(C(=O)NCC4CCNCC4)c[nH]c3c2)cc1 | 21.8 µM | IC50 [2]: 12 µM; IC50 [3]: 50.5 µM
5 | O=C(NCC1CCNCC1)c1cc2ccc(-c3ccc(N4CCNCC4)cc3)cc2[nH]1 | 5.6 µM | 
6 | O=C(NCC1CCNCC1)c1cc2ccc(-c3ccc(CO)cc3)cc2[nH]1 | 3.1 µM | EC68 [4]: > 10 µM; CC50 [5]: > 10 µM
7 | CC(C)(C)c1ccc(-c2ccc3[nH]c(C(=O)NCC4CCNCC4)cc3c2)cc1 | 7 µM | 
8 | N#Cc1ccc(-c2ccc3c(C(=O)NC4CCNCC4)coc3c2)cc1 | > 50 µM | 
9 | O=C(NCC1CCNCC1)c1c[nH]c2cc(-c3ccc(F)cc3)ccc12 | > 50 µM | 
10 | Cc1cc(C#N)ccc1-c1ccc2[nH]c(C(=O)NCC3CCNCC3)cc2c1 | 40.2 µM | IC50 [2]: > 50 µM; IC50 [3]: > 50 µM
11 | O=C(NCC1CCNCC1)c1cc2ccccc2[nH]1 | 24.6 µM | 
12 | O=C(NC1CCNCC1)c1c[nH]c2cc(-c3ccncc3)ccc12 | 1 µM | IC50 [2]: 10 µM; IC50 [3]: 10.5 µM; EC68 [4]: 10 µM; CC50 [5]: > 10 µM
13 | O=C(NC1CCNCC1)c1cc2ccc(-c3ccncc3)cc2[nH]1 | 9.8 µM | 
14 | O=C(NCC1CCNCC1)c1cc2ccc(-c3ccsc3)cc2[nH]1 | 6.4 µM | 
15 | CC(C)(C)c1ccc(-c2cc3[nH]cc(C(=O)NC4CCNCC4)c3cc2-c2ccc(C(C)(C)C)cc2)cc1 | 4.5 µM | 
16 | O=C(NCC1CCNCC1)c1cc2cc(-c3ccc(N4CCOCC4)cc3)ccc2[nH]1 | 33 µM | 
17 | O=C(NCC1CCNCC1)c1cc2ccc(-c3ccoc3)cc2[nH]1 | 0.32 µM | IC50 [2]: 1.6 µM; IC50 [3]: 5.7 µM; EC68 [4]: 1 µM; CC50 [5]: > 10 µM; Activity [6]: inactive
18 | COc1cc(-c2ccc3[nH]cc(C(=O)NC4CCNCC4)c3c2)cc(OC)c1OC | > 50 µM | 
19 | Cc1ccc(-c2ccc3c(C(=O)NCC4CCNCC4)c[nH]c3c2)cc1 | 48.9 µM | IC50 [2]: > 50 µM; IC50 [3]: > 50 µM
20 | O=C(NCC1CCNCC1)c1c[nH]c2cc(-c3ccc(CN4CCCCC4)cc3)ccc12 | 3.1 µM | IC50 [2]: 49.7 µM; IC50 [3]: 32 µM; EC68 [4]: 10 µM; CC50 [5]: > 10 µM
21 | O=C(NCC1CCNCC1)c1cc2ccc(-c3ccc(OC(F)(F)F)cc3)cc2[nH]1 |  | IC50 [2]: 10.7 µM; IC50 [3]: 16 µM; EC68 [4]: > 10 µM; CC50 [5]: > 10 µM
22 | O=C(NCC1CCNCC1)c1cc2cc(-c3cn[nH]c3)ccc2[nH]1 | 6 µM | 
23 | O=C(NCC1CCNCC1)c1c[nH]c2cc(-c3cccnc3)ccc12 | 1.1 µM | 

Row | Compound | IC50 [1] | other results
24 | CC(C)(C)c1ccc(-c2ccc3cc(C(=O)NCC4CCNCC4)[nH]c3c2)cc1 |  | IC50 [2]: 15 µM; IC50 [3]: 21.8 µM
25 | N#Cc1cccc(-c2ccc3[nH]c(C(=O)NCC4CCNCC4)cc3c2)c1 | 30.5 µM | 
26 | O=C(NCC1CCNCC1)c1c[nH]c2cc(-c3ccccc3F)ccc12 | > 50 µM | 
27 | O=C(NCC1CCNCC1)c1c[nH]c2nc(-c3ccc(C(F)(F)F)cc3)ccc12 | 18.1 µM | 
28 | O=C(NCC1CCNCC1)c1cc2ccc(-c3cccnc3)cc2[nH]1 | 27.2 µM | 
29 | CC(C)(C)c1ccc(-c2ccc3c(ccn3Cc3ccc(-c4ccoc4)cc3)c2)cc1 | > 50 µM | 
30 | COc1cc(-c2ccc3c(C(=O)NCC4CCNCC4)c[nH]c3c2)cc(OC)c1OC | > 50 µM | 
31 | O=C(NCC1CCNCC1)c1cc2ccc(-c3cn[nH]c3)cc2[nH]1 | 0.99 µM | IC50 [2]: 10.3 µM; IC50 [3]: 3.5 µM; EC68 [4]: > 10 µM; CC50 [5]: > 10 µM
32 | CC(C)(C)c1ccc(-c2ccc3[nH]cc(C(=O)NCC4CCNCC4)c3c2)cc1 | 11 µM | 
33 | O=C(NCC1CCNCC1)c1cc2cc(-c3ccc(N4CCNCC4)cc3)ccc2[nH]1 | 8.8 µM | 
34 | O=C(NCC1CCNCC1)c1cc2cc(-c3ccc(N4CCCCC4)cc3)ccc2[nH]1 | 11.4 µM | IC50 [2]: 40.2 µM; IC50 [3]: 31 µM
35 | O=C(NCC1CCNCC1)c1cc2ccc(-c3ccc(CCO)cc3)cc2[nH]1 | 45.6 µM | 
36 | O=C(NCC1CCNCC1)c1c[nH]c2cc(-c3ccoc3)c(-c3ccoc3)cc12 | 0.37 µM | IC50 [2]: 3.1 µM; IC50 [3]: 3.7 µM; EC68 [4]: 3 µM; CC50 [5]: > 10 µM
37 | O=C(NCC1CCNCC1)c1cc2ccc(C3=CCNCC3)cc2[nH]1 | 21 µM | 
38 | NC(=O)c1ccc(-c2ccc3cc(C(=O)NCC4CCNCC4)[nH]c3c2)cc1 | 7.1 µM | 
39 | CC(C)(C)c1ccc(-c2ccc3c(C(=O)NCC4CCNCC4)c[nH]c3c2)cc1 | 5 µM | IC50 [2]: 30.4 µM; IC50 [3]: 35.1 µM
40 | O=C(NCC1CCNCC1)c1c[nH]c2cc(-c3cn[nH]c3)ccc12 | 5.7 µM | IC50 [2]: 48.3 µM; IC50 [3]: 42 µM
41 | O=C(NCC1CCNCC1)c1cc2cc(-c3ccncc3)ccc2[nH]1 | 37 µM | 
42 | O=C(NCC1CCNCC1)c1cc2cc(-c3cccnc3)ccc2[nH]1 | > 50 µM | 
43 | O=C(NCC1CCNCC1)c1cc2cc(-c3ccc(-c4ccsc4)cc3)ccc2[nH]1 | 1.1 µM | 
44 | O=C(NCC1CCNCC1)c1cc2ccc(-c3ccc(Oc4ccccc4)cc3)cc2[nH]1 | 1.6 µM | IC50 [2]: 6.5 µM; IC50 [3]: 6.6 µM; EC68 [4]: 2.5 µM; CC50 [5]: > 10 µM
45 | O=C(NCC1CCNCC1)c1cc2cc(-c3ccc(CN4CCCCC4)cc3)ccc2[nH]1 | 4.7 µM | 
46 | O=C(NCC1CCNCC1)c1c[nH]c2cc(-c3ccncc3)ccc12 | 0.39 µM | 

Row | Compound | IC50 [1] | other results
47 | O=C(NCC1CCNCC1)c1c[nH]c2ccc(-c3ccc(F)cc3)cc12 | > 50 µM | 
48 | O=C(NCC1CCNCC1)c1c[nH]c2nc(-c3ccc(CN4CCOCC4)cc3)ccc12 | 0.6 µM | EC68 [4]: > 10 µM; CC50 [5]: > 10 µM
49 | N#Cc1ccc(-c2ccc3[nH]cc(C(=O)NC4CCNCC4)c3c2)cc1 | > 50 µM | 
50 | O=C(NCC1CCNCC1)c1cc2ccc(-c3ccncc3)cc2[nH]1 | 19.7 µM | 
51 | NCc1ccc(-c2ccc3[nH]c(C(=O)NCC4CCNCC4)cc3c2)cc1 | 9.5 µM | 
52 | O=C(NCC1CCNCC1)c1cc2ccc(-c3ccc(F)cc3)cc2[nH]1 | 14.4 µM | 
53 | NCc1ccc(-c2ccc3cc(C(=O)NCC4CCNCC4)[nH]c3c2)cc1 | 3.2 µM | 
54 | O=C(NCC1CCNCC1)c1c[nH]c2cc(-c3ccc(Cl)nc3)ccc12 | 42 µM | 
55 | O=Cc1cccc(-c2ccc3[nH]cc(C(=O)NCC4CCNCC4)c3c2)c1 | > 50 µM | 
56 | O=C(NCC1CCNCC1)c1c[nH]c2nc(-c3ccncc3)ccc12 | 1.9 µM | 
57 | O=C(NCC1CCNCC1)c1cc2cc(-c3ccc(N4CCCC4)cc3)ccc2[nH]1 | 3.4 µM | 
58 | O=C(NCC1CCNCC1)c1cc2cc(-c3ccc(-c4ccoc4)cc3)ccc2[nH]1 | 0.87 µM | 
59 | CC(C)(C)c1ccc(-c2ccc3c(ccn3Cc3ccc(-c4ccncc4)cc3)c2)cc1 | > 50 µM | 
60 | O=C(NCCC1CCNCC1)c1c[nH]c2cc(-c3ccncc3)ccc12 | 0.63 µM | EC68 [4]: 10 µM; CC50 [5]: > 10 µM
61 | COc1ccc(-c2ccc3cc(C(=O)NCC4CCNCC4)[nH]c3c2)cc1 | 1 µM | IC50 [2]: 10.6 µM; IC50 [3]: 20.1 µM
62 | O=C(NCC1CCNCC1)c1c[nH]c2nc(-c3ccc(CN4CCCCC4)cc3)ccc12 | 0.45 µM | IC50 [2]: 9.2 µM; IC50 [3]: 8.6 µM; EC68 [4]: 10 µM; CC50 [5]: > 10 µM
63 | CC(C)(C)c1ccc(-c2ccc3c(c2)c(C(=O)NCC2CCNCC2)cn3CCCC2CCNCC2)cc1 | 14.6 µM | 
64 | NCc1ccc(-c2ccc3c(C(=O)NCC4CCNCC4)c[nH]c3c2)cc1 | > 50 µM | 
65 | O=C(NC1CCNCC1)c1coc2cc(-c3ccoc3)ccc12 | 2.86 µM | 
66 | O=C(NCC1CCNCC1)c1c[nH]c2ccc(-c3ccc(F)cc3F)cc12 | > 50 µM | 
67 | N#Cc1ccc(-c2ccc3[nH]c(C(=O)NCC4CCNCC4)cc3c2)cc1 | 9.2 µM | 
68 | O=C(NCC1CCNCC1)c1c[nH]c2cc(-c3ccc(-c4ccccc4)cc3)ccc12 | 4.2 µM | EC68 [4]: > 10 µM; CC50 [5]: > 10 µM
